The source of these data is ChEMBL document CHEMBL1177751, “Antifungal and cytotoxic activity of withanolides from Acnistus arborescens” (J Nat Prod, 2010).

Each structure is given as a SMILES string.

A short description of test [1]: Cytotoxicity against imatinib and dasatinib-resistant mouse DA1-3b/M2 cells after 72 hrs by MTT assay. The test is classed as functional, cell-based. The method, boiled down: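 Cells seeded at 10^4/well and exposed to compound or DMSO vehicle for 72 h. MTT added for the final 4 h, absorbance read at 490 nm; triplicate, camptothecin as positive control. K562R, DA1-3b/M2 and bone marrow cells (three healthy donors) grown in RPMI 1640 + 1% glutamine, 1% penicillin/streptomycin, 10% FCS. EML-C1 cultured per ATCC instructions.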
A general note: Tetrazolium dyes change colour on reduction, which living cells bring about.

The test system of test [2] is Pneumocystis carinii. As to the kind of experiment: Antifungal activity against Pneumocystis carinii after 4 days by RAL-555 staining based microscopy. Type of test: functional, organism-based. The following applies: 96 h. The method, boiled down: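 Pneumocystis carinii came from the lungs of athymic Lou nu/nu rats that were dexamethasone-immunosuppressed and infected. Broth microdilution in DMEM + 10% FCS, 1.0 × 10^6 organisms/mL, final drug 1.1 × 10^-5 to 212.3 µM diluted from DMSO stocks. Incubated 4 days at 37 °C, 5% CO2, with a drug-free control. Smears stained with RAL-555 and counted microscopically; triplicate. Hill (Emax sigmoid) model used.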

A word on the IC50: it is the concentration that inhibits the measured activity by half. Low readings indicate greater potency, high ones weaker potency. For `CC[C@@]1(O)C(=O)OCc2c1cc1n(c2=O)Cc2cc3ccccc3nc2-1` [CAMPTOTHECIN], in test [1], the IC50 was found to be 30 nM. As for `N=C(N)c1ccc(OCCCCCOc2ccc(C(=N)N)cc2)cc1` [PENTAMIDINE], the midpoint of inhibition in test [2], the IC50, lay at 84 nM.
